This is an account of results in paper PMC4944921 (Drug Design, Development and Therapy, 2016).

The subject of data set [1] is TJ proteins (occludin, claudin-1, F-actin) in Calu-3 cells. As to the kind of experiment: Immunofluorescence microscopy of tight junction proteins in Calu-3 cells. Type of data set: cell-based, human. Conditions: 3 hours treatment, vs control group. In outline:
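Calu-3 monolayers on collagen-coated 0.4 μm PET Transwell membranes were exposed to test compounds in medium for 3 h. Cells were fixed in cold 4% paraformaldehyde for 30 min and blocked with goat serum for 1 h. Anti-occludin or anti-claudin-1 (1:100, 4°C overnight) was detected with TRITC anti-rabbit or FITC anti-mouse IgG. F-actin was stained with phalloidin (1:150, RT, 30 min) and nuclei with DAPI. Relative AOD = (IntDen/Area) as % of control; three experiments; Dunnett test.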

Data set [2] concerns Calu-3 cells. As to the kind of experiment: MTT cytotoxicity assay in Calu-3 cells. It counts as cell-based, human. Conditions: comparison of the three compounds. The procedure, abridged:
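Calu-3 cells were seeded at 1×10^5 cells/mL in 96-well plates and grown for 48 h at 37°C in 5% CO2. They were then exposed to test compounds at various concentrations for 48 h. MTT (5 mg/mL stock in PBS) was added for 4 h at 37°C, formazan was dissolved in DMSO, and A490 was read. Viability (%) = (Asample−Ablank)/(Acontrol−Ablank)×100, from the mean of five measurements.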
Background: Formazan colour is commonly taken as a measure of viable cells.

For data set [3], the system named is abdominal skin of Rana catesbeiana. The conditions noted are these: menthol 5 mg/mL with puerarin, compared with puerarin alone group; cited from earlier work.
Data set [4] can be described thus: Puerarin bidirectional transport across Calu-3 cell monolayers. Type of data set: in vitro ADME, human. Conditions: human. In outline: (§1)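 Calu-3 cells (passages 5–10) were grown on collagen-coated PET Transwells, switched to air-interface culture from day 5 and used once TEER exceeded 500 Ω cm2. Monolayers were HBSS-washed and equilibrated for 30 min at 37°C. Drug was placed apically (A→B) or basolaterally (B→A), with shaking at 37°C. Receiver samples were taken at 30–180 min for HPLC-UV at 250 nm (C18; methanol:1% acetate 37:63). Papp was normalised to donor concentration and membrane area; ER = Papp(B→A)/Papp(A→B); n=3.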

The test system of data set [5] is Calu-3 cell monolayer. Described as above. It counts as in vitro ADME, human. In outline:
as §1

Data set [6] deals with Calu-3 cells. The data set is described as follows: TEER change of Calu-3 monolayers after exposure to compounds. It counts as cell-based, human. Conditions: A→B and B→A, 30-180 minutes, vs control group. In outline:
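Monolayers with TEER above 500 Ω cm2 received drug solution on the apical side (HBSS basolateral) or on the basolateral side (HBSS apical). Untreated monolayers served as control. TEER was read with chopstick electrodes and an epithelial volt–ohm meter at 30, 60, 90, 120, 150 and 180 min. Values are expressed relative to pre-experiment TEER (100%) and compared with control by one-way ANOVA and Dunnett test (P<0.05); three experiments, mean ± SD.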

For data set [7] the following is noted: cited from earlier work.

For `CC1CCC(C(C)C)C(O)C1` (centres unmarked) [menthol], the “relative AOD of occludin, claudin-1, and F-actin” value (“relative AOD of occludin” below) in data set [1] was “decreased significantly”. Moreover, the “relative toxicity to Calu-3 cells” value in data set [2] was “most toxic”. Further, the “Papp value of puerarin” value in data set [3] was “significantly higher”.

On to `C[C@@]12C[C@@]3(O)O[C@@H](O1)[C@]1(COC(=O)c4ccccc4)[C@H]3C[C@@]12O[C@@H]1O[C@H](CO)[C@@H](O)[C@H](O)[C@H]1O` [paeoniflorin], for which the “relative AOD of occludin” value in data set [1] is “did not significantly differ”.

By Papp is commonly meant a coefficient for how fast a substance crosses the barrier. Low values mean slow passage, high ones fast passage. In general, efflux ratio refers to a quotient of directional permeabilities that is used to spot active efflux. What is called Papp A→B is how fast a substance crosses the layer from the apical side. By Papp B→A is commonly meant how fast a substance crosses the layer from the basolateral side. For the compound `O=c1c(-c2ccc(O)cc2)coc2c([C@@H]3O[C@H](CO)[C@@H](O)[C@H](O)[C@H]3O)c(O)ccc12` [puerarin], in data set [1], the “relative AOD of occludin” value is listed as “did not significantly differ”. In data set [2], the “relative toxicity to Calu-3 cells” value is “safer and less irritating than paeoniflorin”. For the same compound, the Papp at 180 min in data set [4] is under 1.5 ×10⁻⁶ cm/s. In data set [4] (ER (B→A/A→B), puerarin 30 μg/mL alone), the efflux ratio at 180 min, 30 μg/mL was 0.963 ± 0.065. Further, in data set [4] (ER (B→A/A→B), puerarin 60 μg/mL alone), the efflux ratio at 180 min, 60 μg/mL was 1.01 ± 0.032. The compound further registered a Papp A→B at 180 min, 30 μg/mL in data set [4] (Papp (A→B), puerarin 30 μg/mL alone) of 1.22 ± 0.027 ×10⁻⁶ cm/s. In addition, the Papp A→B at 180 min, 60 μg/mL in data set [4] (Papp (A→B), puerarin 60 μg/mL + menthol 15 μg/mL) was 1.28 ± 0.084 ×10⁻⁶ cm/s; in data set [4] (Papp (A→B), puerarin 60 μg/mL + menthol 30 μg/mL), 1.64 ± 0.058 ×10⁻⁶ cm/s; in data set [4] (Papp (A→B), puerarin 60 μg/mL + menthol 60 μg/mL) it was 1.79 ± 0.087 ×10⁻⁶ cm/s; in data set [4] (Papp (A→B), puerarin 60 μg/mL + paeoniflorin 12 μg/mL), 1.24 ± 0.027 ×10⁻⁶ cm/s; in data set [4] (Papp (A→B), puerarin 60 μg/mL + paeoniflorin 12 μg/mL + menthol 15 μg/mL), 1.3 ± 0.15 ×10⁻⁶ cm/s; in data set [4] (Papp (A→B), puerarin 60 μg/mL + paeoniflorin 24 μg/mL), 1.23 ± 0.054 ×10⁻⁶ cm/s. Moreover, the Papp A→B at 180 min, 60 μg/mL in data set [4] (Papp (A→B), puerarin 60 μg/mL + paeoniflorin 24 μg/mL + menthol 30 μg/mL) was 1.56 ± 0.143 ×10⁻⁶ cm/s; in data set [4] (Papp (A→B), puerarin 60 μg/mL + paeoniflorin 48 μg/mL), 1.23 ± 0.025 ×10⁻⁶ cm/s; in data set [4] (Papp (A→B), puerarin 60 μg/mL + paeoniflorin 48 μg/mL + menthol 60 μg/mL), 1.96 ± 0.067 ×10⁻⁶ cm/s; in data set [4] (Papp (A→B), puerarin 60 μg/mL alone), 1.23 ± 0.039 ×10⁻⁶ cm/s. Also, in data set [4] (Papp (A→B), puerarin 120 μg/mL alone), the Papp A→B at 180 min, 120 μg/mL was 1.24 ± 0.053 ×10⁻⁶ cm/s. The apical-to-basolateral permeability (Papp A→B) at 180 min in data set [4] (Papp (A→B), puerarin alone, span over 30, 60 and 120 μg/mL) is 1.22 to 1.24 ×10⁻⁶ cm/s. Further, the Papp B→A at 180 min, 30 μg/mL in data set [4] (Papp (B→A), puerarin 30 μg/mL alone) stood at 1.17 ± 0.053 ×10⁻⁶ cm/s. Moreover, the basolateral-to-apical permeability (Papp B→A) at 180 min, 60 μg/mL in data set [4] (Papp (B→A), puerarin 60 μg/mL + menthol 15 μg/mL) is 1.36 ± 0.083 ×10⁻⁶ cm/s; in data set [4] (Papp (B→A), puerarin 60 μg/mL + menthol 30 μg/mL) it was 1.8 ± 0.111 ×10⁻⁶ cm/s; in data set [4] (Papp (B→A), puerarin 60 μg/mL + menthol 60 μg/mL), 2.07 ± 0.151 ×10⁻⁶ cm/s; in data set [4] (Papp (B→A), puerarin 60 μg/mL + paeoniflorin 12 μg/mL), 1.24 ± 0.037 ×10⁻⁶ cm/s; in data set [4] (Papp (B→A), puerarin 60 μg/mL + paeoniflorin 12 μg/mL + menthol 15 μg/mL), 1.29 ± 0.067 ×10⁻⁶ cm/s; in data set [4] (Papp (B→A), puerarin 60 μg/mL + paeoniflorin 24 μg/mL) it was 1.25 ± 0.032 ×10⁻⁶ cm/s. The Papp B→A at 180 min, 60 μg/mL in data set [4] (Papp (B→A), puerarin 60 μg/mL + paeoniflorin 24 μg/mL + menthol 30 μg/mL) was 1.91 ± 0.254 ×10⁻⁶ cm/s; in data set [4] (Papp (B→A), puerarin 60 μg/mL + paeoniflorin 48 μg/mL) it was 1.29 ± 0.035 ×10⁻⁶ cm/s; in data set [4] (Papp (B→A), puerarin 60 μg/mL + paeoniflorin 48 μg/mL + menthol 60 μg/mL), 2.14 ± 0.13 ×10⁻⁶ cm/s; in data set [4] (Papp (B→A), puerarin 60 μg/mL alone), 1.24 ± 0.055 ×10⁻⁶ cm/s. In addition, in data set [4] (Papp (B→A), puerarin 120 μg/mL alone), the Papp B→A at 180 min, 120 μg/mL came out at 1.27 ± 0.104 ×10⁻⁶ cm/s. The Papp B→A at 180 min in data set [4] (Papp (B→A), puerarin alone, span over 30, 60 and 120 μg/mL) lay within 1.17 to 1.27 ×10⁻⁶ cm/s. In data set [4] (efflux ratio (ER), puerarin alone, each concentration 30, 60, 120 μg/mL), the efflux ratio at 180 min is under 1.5. Moreover, the “ER (B→A/A→B)” value is 1.065±0.116 in data set [5] (puerarin 60 μg/mL + menthol 15 μg/mL); 1.100±0.060 in data set [5] (puerarin 60 μg/mL + menthol 30 μg/mL); 1.157±0.088 in data set [5] (puerarin 60 μg/mL + menthol 60 μg/mL); 1.002±0.039 in data set [5] (puerarin 60 μg/mL + paeoniflorin 12 μg/mL); 0.999±0.150 in data set [5] (puerarin 60 μg/mL + paeoniflorin 12 μg/mL + menthol 15 μg/mL); 1.018±0.065 in data set [5] (puerarin 60 μg/mL + paeoniflorin 24 μg/mL). The “ER (B→A/A→B)” value in data set [5] (puerarin 60 μg/mL + paeoniflorin 24 μg/mL + menthol 30 μg/mL) is recorded as 1.228±0.157; in data set [5] (puerarin 60 μg/mL + paeoniflorin 48 μg/mL) it was 1.049±0.027; in data set [5] (puerarin 60 μg/mL + paeoniflorin 48 μg/mL + menthol 60 μg/mL) it was 1.091±0.048; in data set [5] (puerarin 120 μg/mL alone), 1.023±0.070. Also, the “efflux ratio (ER)” value in data set [5] (puerarin alone, each concentration 30, 60, 120 μg/mL) is on record as ~ 1. Moreover, the “trend of TEER change” value in data set [6] is given as “no difference from the control group”. Besides, the “AUC0−∞ (plasma)” value in data set [7] (Tongqiaosanyu, caudal vein injection, rats) is on record as 787.99±70.44 mg⋅min⋅L^−1. The “AUC0–∞ (plasma)” value in data set [7] (Tongqiaosanyu, nasal administration, rats) is recorded as 376.56±93.93 mg⋅min⋅L^−1. In data set [7] (intranasal administration), the “brain drug targeting index” value is 2.70. In data set [7] (intranasal administration), the “brain targeting coefficient (Re)” value was 132.25%. Moreover, the absolute bioavailability in data set [7] (nasal administration) is listed as 47.78%.
